Results on 16 compounds are retold here after ChEMBL document CHEMBL4118059, “Hirsutane-Type Sesquiterpenes with Inhibitory Activity of Microglial Nitric Oxide Production from the Red Alga-Derived Fungus Chondrostereum sp. NTOU4196” (J Nat Prod, 2017).

For data set [1], the system named is BV-2. Kind of data set: Antineuroinflammatory activity in mouse BV2 cells assessed as inhibition of LPS-induced nitric oxide production pretreated for 15 mins followed by LPS-stimulation measured after 24 hrs by colorimetric method. It is filed as functional, cell-based.
Data set [2] is described as follows: Cytotoxicity against LPS-induced mouse BV2 cells assessed as cell viability at 5 uM pretreated for 15 mins followed by LPS-stimulation measured after 24 hrs by MTT assay relative to control. It is filed as cell-based, BV-2. The note with it: LPS-stimulated BV2 cells, read-out: Activity. The gist of the method:
(§1)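 BV-2 cells, LPS-activated, exposed to compounds at 2–20 μM. Viability was measured by MTT assay and expressed as mean ± SD of three independent experiments.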

Data set [3] in a line: Cytotoxicity against LPS-induced mouse BV2 cells assessed as cell viability at 2 uM pretreated for 15 mins followed by LPS-stimulation measured after 24 hrs by MTT assay relative to control. The conditions noted are these: LPS-stimulated BV2 cells, read-out: Activity. Type of data set: cell-based, BV-2. Summed up:
as §1

Data set [4] concerns BV-2. Kind of data set: Antineuroinflammatory activity in mouse BV2 cells assessed as inhibition of LPS-induced nitric oxide production by measuring nitrite levels at 20 uM pretreated for 15 mins followed by LPS-stimulation measured after 24 hrs by colorimetric method (reference value: 15 +/- 1 uM). Type of data set: functional.
The test system of data set [5] is BV-2. Kind of data set: Antineuroinflammatory activity in mouse BV2 cells assessed as inhibition of LPS-induced nitric oxide production at 20 uM pretreated for 15 mins followed by LPS-stimulation measured after 24 hrs by colorimetric method relative to control. It is filed as functional.
Data set [6] is described as follows: Cytotoxicity against LPS-induced mouse BV2 cells assessed as cell viability at 20 uM pretreated for 15 mins followed by LPS-stimulation measured after 24 hrs by MTT assay relative to control. Type of data set: cell-based, BV-2. The note with it: LPS-stimulated BV2 cells, read-out: Activity. Summed up: as §1
Data set [7] in a line: Cytotoxicity against LPS-induced mouse BV2 cells assessed as cell viability at 10 uM pretreated for 15 mins followed by LPS-stimulation measured after 24 hrs by MTT assay relative to control. Type of data set: cell-based, BV-2. The note with it: LPS-stimulated BV2 cells, read-out: Activity. Summed up:
as §1

Data set [8] has as its system BV-2. Put plainly: Antineuroinflammatory activity in mouse BV2 cells assessed as inhibition of LPS-induced nitric oxide production at 5 uM pretreated for 15 mins followed by LPS-stimulation measured after 24 hrs by colorimetric method relative to control. It is filed as functional.

For `C=C1[C@H](O)C[C@]2(O)C[C@]3(O)CC(C)(C)C[C@]3(O)[C@]12C`, the inhibition result in the data set on BV-2 [1] is “Dose-dependent effect”. For the same compound, in data set [2], the viability at 24 h, 5 µM came to 82%. Moreover, the viability at 24 h, 2 µM in data set [3] is 93%. Besides, the Activity in the data set with BV-2 [4] is 8 µM. For the same compound, in the data set with BV-2 [5], the inhibition at 20 µM was determined as 47%. Further, the viability at 24 h, 20 µM in data set [6] was determined as 67%. The viability at 24 h, 10 µM in data set [7] was 73%.
With `C[C@@H]1[C@@H](O)C[C@]2(O)[C@H](O)C3=CC(C)(C)C[C@H]3[C@]12C`, the Activity in the data set with BV-2 [4] worked out at 14 µM. In addition, in data set [6], the viability at 24 h, 20 µM amounted to 87%.
As for `C[C@H]1C(=O)C=C2C=C3[C@@H](O)C(C)(C)C[C@@]3(O)[C@@]21C`, the Activity in the data set on BV-2 [4] amounted to 12 µM. Moreover, the viability at 24 h, 20 µM in data set [6] came out at 71%.
With `C[C@H]1[C@H](O)C[C@@]2(O)C[C@]3(O)CC(C)(C)C[C@@H]3[C@@]12C`, in the data set with BV-2 [4], the Activity is 13 µM.
Regarding `C=C1C(=O)C=C2C[C@@]3(O)CC(C)(C)C[C@H]3[C@]12C`, the Activity in the data set with BV-2 [4] is 4 µM. In addition, the viability at 24 h, 20 µM in data set [6] is 12%. Moreover, the viability at 24 h, 10 µM in data set [7] turned out to be 22%.
With `C[C@@H]1C(=O)C[C@]2(O)C[C@@]3(O)CC(C)(C)C[C@H]3[C@]12C`, the Activity in the data set on BV-2 [4] amounted to 12 µM. In data set [6], the viability at 24 h, 20 µM turned out to be 83%.
In the case of `C[C@@H]1[C@@H](O)C[C@]2(O)C=C3C(=CC(C)(C)[C@@H]3O)[C@]12C`, the Activity in the data set with BV-2 [4] amounted to 11 µM. Moreover, the viability at 24 h, 20 µM in data set [6] stood at 93%.
For `C[C@H]1[C@@H](O)C[C@]2(O)C[C@@]3(O)CC(C)(C)C[C@H]3[C@]12C`, the Activity in the data set on BV-2 [4] was 13 µM.
Take `COc1cc(/C=C/C(=O)CC(=O)/C=C/c2ccc(O)c(OC)c2)ccc1O` [CURCUMIN]: the 50% inhibitory concentration (IC50) with BV-2 [1] came to 6 µM.
Turning to `C=C1C(=O)C[C@@]2(OC)C[C@]3(O)CC(C)(C)C[C@@H]3[C@]12C`, the viability at 24 h, 5 µM in data set [2] is 30%. In data set [3], the viability at 24 h, 2 µM is 47%. For the same compound, the Activity in the data set on BV-2 [4] amounted to 4 µM. Also, the viability at 24 h, 20 µM in data set [6] turned out to be 11%. In addition, the viability at 24 h, 10 µM in data set [7] is 11%.
On to `C=C1C(=O)C=C2C=C3[C@@H](O)C(C)(C)C[C@@]3(O)[C@]12C`, for which the inhibition entry in the data set with BV-2 [1] was “Dose-dependent effect”. Also, the viability at 24 h, 5 µM in data set [2] was found to be 87%. For the same compound, in data set [3], the viability at 24 h, 2 µM came to 94%. For the same compound, the Activity in the data set on BV-2 [4] was determined as 8 µM. Also, in the data set with BV-2 [8], the inhibition at 5 µM amounted to 53%. For the same compound, the viability at 24 h, 20 µM in data set [6] was determined as 39%. In addition, in data set [7], the viability at 24 h, 10 µM is 77%.
On to `C[C@H]1C(=O)C=C2C=C3C(=O)C(C)(C)C[C@@]3(O)[C@@]21C`, for which, in the data set with BV-2 [4], the Activity is 4 µM. In addition, in data set [6], the viability at 24 h, 20 µM is 11%. Also, in data set [7], the viability at 24 h, 10 µM is 23%.
Take `C=C1C(=O)C[C@]2(O)[C@H](O)C3=C(CC(C)(C)C3=O)[C@]12C`: in data set [2], the viability at 24 h, 5 µM worked out at 95%. Further, the viability at 24 h, 2 µM in data set [3] was 95%. For the same compound, the Activity with BV-2 [4] was determined as 10 µM. For the same compound, in data set [6], the viability at 24 h, 20 µM stood at 69%. The viability at 24 h, 10 µM in data set [7] came to 89%.
In the case of `C[C@H]1C(=O)C[C@]2(O)C[C@@]3(O)CC(C)(C)C[C@H]3[C@]12C`, in the data set with BV-2 [4], the Activity came to 11 µM.
On to `C[C@@H]1[C@@H](O)C[C@]2(O)[C@H](O)[C@H]3CC(C)(C)C[C@H]3[C@]12C`, for which the Activity in the data set with BV-2 [4] came to 12 µM. For the same compound, the viability at 24 h, 20 µM in data set [6] came out at 83%.
The like results for `C[C@@H]1[C@@H](O)C[C@]2(O)CC3=C(CC(C)(C)C3=O)[C@]12C` were, in that order, 11.6 µM and 97%.
